Results as given in ChEMBL document CHEMBL1133632, “A new class of antituberculosis agents” (2000).
Converted amounts (≈) assume the structure as drawn.

The compounds below were run on Mycobacterium tuberculosis (assay: Activity against Mycobacterium tuberculosis (H37Rv) using the standard BACTEC radiometric growth assay). Settings: not given.
Format: functional
How it was run: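 BACTEC radiometric MIC against M. tuberculosis H37Rv. Compounds in DMSO (1 mg/mL stock), final 50, 25, 12.5, 6.25, 3.0, 1.5 µg/mL. Inoculum 0.1 mL of a 1.0 McFarland suspension. Controls: DMSO direct control and 1:100 organism dilution. Incubated 37 °C, growth index read daily until the 1:100 control reached 30. MIC = lowest concentration with 1-day GI change below the 1:100 control.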

SMILES | MIC [µg/mL]
CCCCCCCCC[S+]([O-])CC(N)=O (single isomer, unassigned) | 25 (≈ 107 µM)

Same assay, conditions: Mycobacterium tuberculosis; read-out: MIC

SMILES | MIC [µg/mL]
CCCCCCCCS(=O)(=O)NS(C)(=O)=O | > 25
CCCCCCS(=O)(=O)CC(N)=O | > 50
CCCCCCCCC[S+]([O-])CC(=O)OC (single isomer, unassigned) | > 25
CCCCCCCCC[S+]([O-])CC(N)=O (racemic) | 25 (≈ 107 µM)
CCCCCCC/C=C\S(=O)(=O)CC(N)=O | 12.5 (≈ 50.5 µM)
C/C=C/C/C=C/CCC(=O)[C@H]1O[C@H]1C(N)=O [CERULENIN] | 1.5 (≈ 6.72 µM)
NC(=O)c1cnccn1 [PYRAZINAMIDE] | 100 (≈ 812 µM)
CCCCCCCC[S+]([O-])CC(=O)OCc1ccccc1 (stereo unspecified) | 6.25 (≈ 20.1 µM)
CCCCCCCCS(=O)(=O)CC(=O)OC | > 25
CCCCCCCCS(=O)(=O)NC(N)=O | > 25
NC(=O)CS(=O)(=O)CCCCCCc1ccccc1 | 12.5 (≈ 44.1 µM)
CCCCCCCCS(=O)(=O)CC(N)=O | 6.25 (≈ 26.6 µM)
CC(C)CCCC(C)CCS(=O)(=O)CC(N)=O (stereo unspecified) | 6.25 (≈ 23.7 µM)
CCCCCCCCCCP(=O)([O-])CC(N)=O.[K+] | > 50
CCOCCOCCS(=O)(=O)CC(N)=O | > 25
CCCCCCCCS(=O)(=O)CC(=O)OCc1ccccc1 | 12.5 (≈ 38.3 µM)
CCCCCCCC[S+]([O-])CC(=O)OC (stereo unspecified) | 12.5 (≈ 53.3 µM)
CCCCCCCS(=O)(=O)CC(N)=O | > 25
CCCCCCCCCCCCS(=O)(=O)CC(N)=O | 12.5 (≈ 42.9 µM)
NC(=O)CS(=O)(=O)CCCCCc1ccccc1 | 12.5 (≈ 46.4 µM)

SMILES | MIC [µg/mL]
CCCCCCCCS(=O)(=O)NS(N)(=O)=O | > 25
CC[C@@H](CO)NCCN[C@@H](CC)CO [ETHAMBUTOL] | 2 (≈ 9.79 µM)
CCCCCCCCCCOCC(N)=O | > 25
CCCCCCCCCS(=O)(=O)CC(N)=O | 3 (≈ 12 µM)
NNC(=O)c1ccncc1 [ISONIAZID] | 0.1 (≈ 0.729 µM)
CN[C@@H]1[C@H](O[C@H]2[C@H](O[C@H]3[C@H](O)[C@@H](O)[C@H](N=C(N)N)[C@@H](O)[C@@H]3N=C(N)N)O[C@@H](C)[C@]2(O)C=O)O[C@@H](CO)[C@H](O)[C@H]1O [STREPTOMYCIN] | 2 (≈ 3.44 µM)
CCCCCCCCCCSCC(N)=O | 25 (≈ 108 µM)
CCCCCCCCCC[S+]([O-])CC(N)=O (stereo unspecified) | 6.25 (≈ 25.3 µM)
CC(C)CCCCCCCS(=O)(=O)CC(N)=O | 1.5 (≈ 5.69 µM)
CO[C@H]1/C=C/O[C@@]2(C)Oc3c(C)c(O)c4c(O)c(c(/C=N/N5CCN(C)CC5)c(O)c4c3C2=O)NC(=O)/C(C)=C\C=C\[C@H](C)[C@H](O)[C@@H](C)[C@@H](O)[C@@H](C)[C@H](OC(C)=O)[C@@H]1C [RIFAMPIN] | 2 (≈ 2.43 µM)
CCCCCCCCCCS(=O)(=O)CC(N)=O | 1.5 (≈ 5.69 µM)
CCCCCCCCCCCCCCCCCCS(=O)(=O)CC(N)=O | > 50
NC(=O)CS(=O)(=O)CCCCc1ccccc1 | > 25
CCCCCCC/C=C/S(=O)(=O)CC(N)=O | 12.5 (≈ 50.5 µM)
CCCCCCCCS(=O)(=O)CC(=O)O | > 25
C=C/C(C)=C/[C@@]1(C)SC(=O)C(C)=C1O [THIOLACTOMYCIN] | 25 (≈ 119 µM)
CCCCCCCCC[S+]([O-])CC(=O)OC (racemic) | > 25
CCCCCCCCC[S@@+]([O-])CC(N)=O | 25 (≈ 107 µM)
CCCCCCCCCCS(=O)(=O)C(C)C(N)=O (stereo unspecified) | > 25
CCCCCCCCCCS(=O)(=O)CCC(N)=O | > 25
